Source: PubChem BioAssay
An excerpt weighted towards active compounds, which were near 1.9% of everything screened.
CHRM5 agonist: agonists of human muscarinic M5 receptor (CHRM5); activation, % at 3 µM; hit rate 0.19% among 360,000; P08912; CHO-K1 hM5 cells, Fluo-8 calcium fluorescence; 0% DMSO wells, 100% maximal acetylcholine response;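 active means activation above the run's mean over test compounds plus 3 SD, cut at about 23% in these data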;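 further: signal is peak over basal fluorescence ratio across the kinetic read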
CHRM5 PAM: CHRM5 positive allosteric modulation; activation, % at 3 µM; P08912; hit rate 0.3% among 360,000; AID 624038; CHO-K1 hM5, Fluo-8 calcium, ACh EC20 PAM; 0% = ACh EC20, 100% = ACh EC100;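 active means activation above the run cutoff, the mean activation of all test compounds plus 3 SD, cut at about 18% in these data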
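Measured by: Fluo-8 calcium fluorescence; material: human M5 receptor in CHO-K1 cells; schedule: Post-acetylcholine fluorescence recording 140 s; benchmarks: low control EC20 acetylcholine (0%), high control EC100 acetylcholine (100%); read-out: Max/basal fluorescence ratio as % of EC20–EC100 ACh window; compound: single dose, 3 µM nominal final test concentration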
CHRM4 agonist: CHRM4 agonism in calcium assay | P08173 | CHO-K1 hM4/Gqi5, Fluo-8 calcium fluorescence; vehicle 0%, full acetylcholine response 100% | activation, % at 3 µM | hit rate 0.14% among 360,000 | AID 624127;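 active means activation above the run mean over all test wells plus 3 SD, cut at about 32% in these data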;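 further: peak over basal fluorescence ratio per well then scaled between controls; 0% = DMSO wells and 100% = acetylcholine at EC100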
Target sequence (P08173 whole entry, looked up): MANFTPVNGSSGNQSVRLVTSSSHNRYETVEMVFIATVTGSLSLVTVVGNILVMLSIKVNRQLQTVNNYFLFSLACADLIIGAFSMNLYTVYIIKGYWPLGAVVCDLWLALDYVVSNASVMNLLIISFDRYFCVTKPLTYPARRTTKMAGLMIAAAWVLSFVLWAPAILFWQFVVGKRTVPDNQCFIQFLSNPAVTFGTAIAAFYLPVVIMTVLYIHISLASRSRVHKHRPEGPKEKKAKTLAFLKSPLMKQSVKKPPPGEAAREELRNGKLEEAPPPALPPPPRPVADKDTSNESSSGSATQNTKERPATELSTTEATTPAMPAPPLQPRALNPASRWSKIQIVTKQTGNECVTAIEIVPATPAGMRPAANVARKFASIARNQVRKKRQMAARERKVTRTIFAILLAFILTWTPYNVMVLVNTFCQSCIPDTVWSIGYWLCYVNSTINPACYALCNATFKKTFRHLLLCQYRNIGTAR
CHRM5 antagonist: antagonists of human muscarinic M5 receptor (CHRM5). P08912. CHO-hM5 cells, Fluo-8 calcium fluorescence, ACh EC80. inhibition, % at 3 µM. hit rate 0.59% among 360,000. AID 624040;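 active means inhibition above a per-plate cutoff, the mean of that plate's test compounds plus 3 SD, cut at about 27% in these data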;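 further: 0% = acetylcholine EC80 with DMSO and 100% = DMSO without agonist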
M4 antag: CHRM4 antagonism in calcium assay; P08173; CHO-hM4 cells, ACh EC80, Fluo-8 calcium fluorescence; inhibition, % at 3 µM; hit rate 0.73% among 360,000; AID 624125;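 active means inhibition above its plate's cutoff, the mean inhibition of sample wells plus 3 SD, cut at about 27% in these data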;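 further: 0% = acetylcholine EC80 with DMSO and 100% = DMSO without agonist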
CHRM4 PAM: positive allosteric modulators of human muscarinic M4 receptor | AID 624126 | P08173 | activation, % at 3 µM | hit rate 0.4% among 360,000 | CHO-K1 hM4/Gqi5, Fluo-8 calcium fluorescence, ACh EC20; 0% = ACh EC20, 100% = maximal ACh;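 active means activation above its plate's cutoff, the mean activation of sample wells plus 3 SD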
Starred values were filed as active, the others as inactive; + = active, no number.

SMILES | CHRM5 agonist | CHRM5 PAM | CHRM4 agonist | CHRM5 antagonist | M4 antag | CHRM4 PAM
COc1ccc2c(C(=O)c3ccc(C)cc3)n(CCCC(N)=O)[n+]([O-])c2c1 | 1 | 3 | -1 | 6 | 0 | 5
O=C(Nc1ccccc1)Nc1cc(OCC(F)(F)F)cc(OCC(F)(F)F)c1 | 1 | -18 | 12 | 47* | 10 | -16
COc1cccc(C(c2nnnn2C2CCCC2)N2CCN(C/C=C/c3ccccc3)CC2)c1OC (centres undefined) | -8 | -22 | 3 | 71* | 31* | -15
O=c1ccc2c(-c3ccccc3)c3ccc(O)cc3oc-2c1 | 797* | -26 | + | 86* | 86* | -23
CCCNC(=O)Cn1c(=O)/c(=C/c2ccc(-c3ccc([N+](=O)[O-])cc3)o2)s/c1=C\C(=O)C(C)(C)C | 123* | -9 | 35* | 53* | 22 | -7
O=c1[nH]nc(-c2ccc(F)cc2)cc1Cc1ccc(F)cc1 | 1 | 1 | 0 | 3 | -3 | -1
O=C(NCC[C@@H]1CC[C@@H](NS(=O)(=O)c2ccccc2)[C@@H](CO)O1)c1cc(Cl)cc(Cl)c1 | 1 | -2 | 2 | 8 | -11 | 4
Cc1ccc(S(=O)(=O)N2CCN(C(=O)Cn3nc(C)c([N+](=O)[O-])c3C)CC2)c(C)c1 | -6 | -4 | 5 | -10 | -21 | 3
Cc1ccc(F)cc1CNC(=O)c1cc(COc2ccc3ncccc3c2)on1 | 6 | -16 | 25 | 56* | 43* | -19
COC(=O)C[C@H]1CC[C@@H](NC(=O)C2CC2)[C@@H](CO)O1 | 2 | 5 | 1 | -5 | -9 | 7
CC(CNC(=O)CCCn1ncn2c(cc3occc32)c1=O)c1ccccc1 (centres undefined) | -2 | 10 | 2 | -15 | -5 | 16*
Cc1nn(-c2ccccc2)c(Cl)c1CN(C(=O)CCl)c1ccc(Cl)cc1 | -6 | -17 | -2 | 24 | 42* | -33
Cn1c(SCCN2CCCC2)nnc1C1CCN(S(=O)(=O)c2cccc(F)c2)CC1 | -8 | -8 | 1 | 13 | 32* | -16
CCc1ccc(OC(=O)Nc2ccccc2)cc1 | -2 | 4 | 0 | 7 | 4 | -2
NC(=O)CC(NC(=O)Cc1cccc2ccccc12)c1ccc(NCc2ccc(F)c(F)c2)c([N+](=O)[O-])c1 (centres undefined) | -3 | 2 | 2 | 3 | -26 | 24*
CC(C)Cc1nnc(NC(=O)CCC(=O)NC2CCCCC2)s1 | -4 | 2 | 1 | -2 | -2 | 6
COC(=O)CCCCCCCCCCN1CCCCC1 | -9 | -6 | 2 | -1 | 40* | -16
CCOC(=O)c1csc(-c2ccc(OC)c(OC)c2)n1 | 1 | -4 | 1 | 12 | -10 | -1
O=C(COC(=O)c1ccccc1O)NCCc1c[nH]c2ccccc12 | -2 | -19 | 5 | 12 | -1 | 2
CC1CCC(C(C)C)C(OCC(O)C[N+]2(C)CCCCC2)C1 (centres undefined) | -13 | -14 | 1 | 4 | 9 | -19
Cc1cccc(CNC(=O)C2CCC(=O)N(Cc3ccccc3F)C2)n1 (centres undefined) | -4 | 2 | 1 | -1 | -7 | 21*
O=C(NCc1cccnc1)c1ccccc1NS(=O)(=O)c1ccc(Br)cc1 | 3 | 1 | 4 | 12 | -1 | 9
Cc1ccc(C)c(CN2C(=O)CSc3ccc(C(=O)NCCN4CCOCC4)cc32)c1 | -5 | -4 | 2 | 3 | 4 | 1
Cn1c(-c2ccsc2)c(-c2cccs2)c2cc(Br)ccc21 | 5 | 4 | -1 | 13 | -4 | -1
COc1ccccc1NS(=O)(=O)c1cccc(-n2c(O)c(C=Nc3ccccc3C(=O)O)c3ccccc3c2=O)c1 | -1 | 9 | -2 | -3 | 1 | 36*
SMILES | CHRM5 agonist | CHRM5 PAM | CHRM4 agonist | CHRM5 antagonist | M4 antag | CHRM4 PAM
CC(=O)NCCCc1nc2ccccc2n1Cc1ccccc1C | 3 | 2 | 2 | 0 | 27* | 10
CNC(=O)c1cc(C(=O)c2ccc(C(F)(F)F)cc2F)c[nH]1 | 0 | -4 | 2 | 9 | 5 | 5
O=C(CCCOc1ccccc1)Nc1nccs1 | 1 | -2 | 1 | -1 | 1 | 19
Nc1cc(=O)[nH]c(SCCOc2ccccc2)n1 | -1 | -16 | 18 | 27* | 2 | -10
COC(=O)C1(CC2CC(c3ccncc3)=NO2)CCN(C(=O)OC(C)(C)C)CC1 (centres undefined) | 6 | -1 | 10 | -1 | -5 | -7
CCC1CCCCN1C(=O)c1cc(COc2ccc3ncccc3c2)on1 (centres undefined) | 7 | -29 | 22 | 41* | 5 | -12
COC(=O)/C=C/COc1ccccc1[N+](=O)[O-] | -2 | 7 | 0 | -1 | -5 | 18*
Cc1ccc(-n2c(SCC(=O)Nc3ccc(Cl)cc3)nc(O)cc2=O)cc1 | -9 | -6 | 0 | 32* | -4 | 2
Cn1cc(Br)c(-c2cccc(NC(=O)CCCC(=O)O)c2)n1 | 3 | 9 | 0 | -2 | -1 | -10
CN(C(=O)C1CCN(S(=O)(=O)c2ccccc2)CC1)c1c(N)n(Cc2ccccc2)c(=O)[nH]c1=O | -8 | -3 | 1 | 6 | -14 | -15
COc1cccc(S(=O)(=O)Nc2cccc(C(=O)N3CCOCC3)c2)c1 | -5 | -17 | 1 | -3 | 36* | -17
COc1ccc(-c2csc3ncn(-c4ccccc4OC)c(=O)c23)cc1OC | -5 | -7 | 6 | 1 | -25 | 30*
O=C1CSC(c2ccccn2)N1c1ccc(Br)cc1 (centres undefined) | -13 | 3 | 0 | 7 | 61* | -22
Cc1ccc(S(=O)(=O)c2nnn3c2nc(NCCCN2CCCC2=O)c2ccccc23)cc1C | -7 | -4 | 5 | 15 | -2 | 1
COc1ccc(-c2csc(NC(=O)c3ccc(S(C)(=O)=O)cc3)n2)cc1 | 23* | -24 | 24 | 10 | 7 | -14
O=C1CSC(c2ccccn2)N1c1ccccc1 (centres undefined) | -1 | 3 | 1 | 1 | 0 | 10
CC(C)CC1CCCCC1OC(=O)C[N+]1(C)CCCCC1 (centres undefined) | -11 | -16 | 1 | 97* | 87* | -20
Cc1ccc(N(CC(=O)NCc2ccc(F)cc2)C(=O)c2csnn2)c(C)c1 | -2 | -1 | 2 | 4 | -2 | -1
CCCNc1nc(C)cc(-c2cc(-c3ccccc3)on2)n1 | -5 | -2 | -1 | 12 | 6 | 8
Cc1cc(NC(=O)CS(=O)(=O)c2ccc(Cl)cc2)no1 | -4 | -1 | -1 | -1 | -21 | -1
CCOC(=O)C1CCN(C(C)=C2C(=O)c3ccccc3C2=O)CC1 | 3 | 4 | -1 | -2 | 7 | 17*
O=C(Nc1nc(-c2ccc3ccccc3c2)cs1)c1ccc(N2C(=O)CCC2=O)cc1 | 2 | 2 | 1 | 1 | 1 | 1
